≈ marks a conversion by molar mass, not a printed value.
Experiments:
Type in all cases: functional
[1] = system: Candida parapsilosis; experiment: Antifungal activity against Candida parapsilosis by NCCLS broth microdilution method
Summary of the method: (§1)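 MIC90 was taken as the lowest concentration that inhibited 90% of pathogen growth after incubation, reported in μg/mL. Broth dilution followed the NCCLS reference standards: M27-A for yeasts and the proposed standard for conidium-forming filamentous fungi. Fluconazole was the reference drug.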

[2] = system: Aspergillus niger; experiment: Antifungal activity against Aspergillus niger by NCCLS broth microdilution method; summary of the method: as §1
[3] = system: Pseudomonas aeruginosa; experiment: Antibacterial activity against Pseudomonas aeruginosa by NCCLS broth microdilution method
[4] = system: Cryptococcus neoformans; experiment: Antifungal activity against Cryptococcus neoformans by NCCLS broth microdilution method; summary of the method: as §1
[5] = system: Klebsiella pneumoniae; experiment: Antibacterial activity against Klebsiella pneumoniae by NCCLS broth microdilution method
[6] = system: Staphylococcus aureus; experiment: Antibacterial activity against Staphylococcus aureus by NCCLS broth microdilution method
[7] = system: Candida albicans; experiment: Antifungal activity against Candida albicans by NCCLS broth microdilution method; summary of the method: as §1
[8] = system: Bacillus subtilis; experiment: Antibacterial activity against Bacillus subtilis by NCCLS broth microdilution method
[9] = Lodderomyces parapsilosis, read-out: MIC90
[10] = Aspergillus niger, read-out: MIC90
[11] = Pseudomonas aeruginosa, read-out: MIC90
[12] = Cryptococcus neoformans, read-out: MIC90
[13] = Klebsiella pneumoniae, read-out: MIC90
[14] = Staphylococcus aureus, read-out: MIC90
[15] = Candida albicans, read-out: MIC90
[16] = Bacillus subtilis, read-out: MIC90

| Molecule | MIC90 [1, 9] | MIC90 [2, 10] | MIC90 [3, 11] | MIC90 [4, 12] | MIC90 [5, 13] | MIC90 [6, 14] | MIC90 [7, 15] | MIC90 [8, 16] | MIC90 [1] | MIC90 [2] | MIC90 [3] | MIC90 [4] | MIC90 [5] | MIC90 [6] | MIC90 [7] | MIC90 [8] |
| --- | --- | --- | --- | --- | --- | --- | --- | --- | --- | --- | --- | --- | --- | --- | --- | --- |
| CO/N=C1\C2CCCC1(C)C(c1cccc(Cl)c1)NC2c1cccc(Cl)c1 (configuration not stated) | 32 µg/mL (≈ 79.3 µM) | 128 µg/mL (≈ 317 µM) | 64 µg/mL (≈ 159 µM) | 64 µg/mL (≈ 159 µM) | 32 µg/mL (≈ 79.3 µM) | 64 µg/mL (≈ 159 µM) | 32 µg/mL (≈ 79.3 µM) | 128 µg/mL (≈ 317 µM) | – | – | – | – | – | – | – | – |
| CO/N=C1\C2CCCC1(C)C(c1ccc(F)cc1)NC2c1ccc(F)cc1 (configuration not stated) | 8 µg/mL (≈ 21.6 µM) | 32 µg/mL (≈ 86.4 µM) | 16 µg/mL (≈ 43.2 µM) | 16 µg/mL (≈ 43.2 µM) | 16 µg/mL (≈ 43.2 µM) | 8 µg/mL (≈ 21.6 µM) | 8 µg/mL (≈ 21.6 µM) | 32 µg/mL (≈ 86.4 µM) | – | – | – | – | – | – | – | – |
| CO/N=C1\C2CCCC1(C)C(c1cccc(F)c1)NC2c1cccc(F)c1 (configuration not stated) | 64 µg/mL (≈ 173 µM) | 64 µg/mL (≈ 173 µM) | 32 µg/mL (≈ 86.4 µM) | 128 µg/mL (≈ 346 µM) | 32 µg/mL (≈ 86.4 µM) | 16 µg/mL (≈ 43.2 µM) | 16 µg/mL (≈ 43.2 µM) | 128 µg/mL (≈ 346 µM) | – | – | – | – | – | – | – | – |
| COc1cccc(C2NC(c3cccc(OC)c3)C3(C)CCCC2/C3=N\O)c1 (configuration not stated) | > 128 µg/mL | > 128 µg/mL | > 128 µg/mL | 128 µg/mL (≈ 336 µM) | > 128 µg/mL | 128 µg/mL (≈ 336 µM) | > 128 µg/mL | 128 µg/mL (≈ 336 µM) | – | – | – | – | – | – | – | – |
| COc1ccccc1C1NC(c2ccccc2OC)C2(C)CCCC1/C2=N\O (configuration not stated) | 128 µg/mL (≈ 336 µM) | 128 µg/mL (≈ 336 µM) | 128 µg/mL (≈ 336 µM) | 64 µg/mL (≈ 168 µM) | 128 µg/mL (≈ 336 µM) | 64 µg/mL (≈ 168 µM) | > 128 µg/mL | 64 µg/mL (≈ 168 µM) | – | – | – | – | – | – | – | – |
| CC1CC2C(=NO)C(C1)C(c1cccc(Cl)c1)NC2c1cccc(Cl)c1 (configuration not stated) | 128 µg/mL (≈ 329 µM) | 64 µg/mL (≈ 164 µM) | 64 µg/mL (≈ 164 µM) | > 128 µg/mL | 32 µg/mL (≈ 82.2 µM) | 64 µg/mL (≈ 164 µM) | 64 µg/mL (≈ 164 µM) | 32 µg/mL (≈ 82.2 µM) | – | – | – | – | – | – | – | – |
| CC1CC2C(=NO)C(C1)C(c1cccc(F)c1)NC2c1cccc(F)c1 (stereo in doubt; 50b) | – | – | – | – | – | – | – | – | 32 µg/mL (≈ 89.8 µM) | 32 µg/mL (≈ 89.8 µM) | 32 µg/mL (≈ 89.8 µM) | 64 µg/mL (≈ 180 µM) | 64 µg/mL (≈ 180 µM) | 32 µg/mL (≈ 89.8 µM) | 64 µg/mL (≈ 180 µM) | >128 µg/mL |
| CO/N=C1\C2CCCC1(C)C(c1ccccc1C)NC2c1ccccc1C (configuration not stated) | 128 µg/mL (≈ 353 µM) | 64 µg/mL (≈ 177 µM) | 128 µg/mL (≈ 353 µM) | 128 µg/mL (≈ 353 µM) | 128 µg/mL (≈ 353 µM) | 32 µg/mL (≈ 88.3 µM) | 64 µg/mL (≈ 177 µM) | 32 µg/mL (≈ 88.3 µM) | – | – | – | – | – | – | – | – |
| CC12CCCC(/C1=N\O)C(c1ccccc1Br)NC2c1ccccc1Br (configuration not stated) | 64 µg/mL (≈ 134 µM) | 128 µg/mL (≈ 268 µM) | > 128 µg/mL | > 128 µg/mL | 128 µg/mL (≈ 268 µM) | 64 µg/mL (≈ 134 µM) | 64 µg/mL (≈ 134 µM) | 128 µg/mL (≈ 268 µM) | – | – | – | – | – | – | – | – |
| Cc1ccccc1C1NC(c2ccccc2C)C2(C)CCCC1/C2=N\O (configuration not stated) | > 128 µg/mL | 64 µg/mL (≈ 184 µM) | > 128 µg/mL | > 128 µg/mL | 128 µg/mL (≈ 367 µM) | 128 µg/mL (≈ 367 µM) | 128 µg/mL (≈ 367 µM) | 64 µg/mL (≈ 184 µM) | – | – | – | – | – | – | – | – |
| CC12CCCC(/C1=N\O)C(c1ccc(Br)cc1)NC2c1ccc(Br)cc1 (configuration not stated) | > 128 µg/mL | 128 µg/mL (≈ 268 µM) | > 128 µg/mL | 128 µg/mL (≈ 268 µM) | > 128 µg/mL | 64 µg/mL (≈ 134 µM) | > 128 µg/mL | > 128 µg/mL | – | – | – | – | – | – | – | – |
| CO/N=C1\C2CCCC1(C)C(c1ccccc1Br)NC2c1ccccc1Br (configuration not stated) | 32 µg/mL (≈ 65 µM) | 32 µg/mL (≈ 65 µM) | 128 µg/mL (≈ 260 µM) | 128 µg/mL (≈ 260 µM) | 64 µg/mL (≈ 130 µM) | 64 µg/mL (≈ 130 µM) | 64 µg/mL (≈ 130 µM) | 64 µg/mL (≈ 130 µM) | – | – | – | – | – | – | – | – |
| CO/N=C1\C2CCCC1(C)C(c1ccccc1Cl)NC2c1ccccc1Cl (configuration not stated) | 4 µg/mL (≈ 9.92 µM) | 16 µg/mL (≈ 39.7 µM) | 8 µg/mL (≈ 19.8 µM) | 4 µg/mL (≈ 9.92 µM) | 8 µg/mL (≈ 19.8 µM) | 4 µg/mL (≈ 9.92 µM) | 32 µg/mL (≈ 79.3 µM) | 32 µg/mL (≈ 79.3 µM) | – | – | – | – | – | – | – | – |
| CC12CCCC(/C1=N\O)C(c1ccccc1)NC2c1ccccc1 (configuration not stated) | > 128 µg/mL | > 128 µg/mL | > 128 µg/mL | > 128 µg/mL | > 128 µg/mL | 128 µg/mL (≈ 399 µM) | > 128 µg/mL | > 128 µg/mL | – | – | – | – | – | – | – | – |
| CC12CCCC(/C1=N\O)C(c1ccccc1Cl)NC2c1ccccc1Cl (configuration not stated) | 8 µg/mL (≈ 20.5 µM) | 16 µg/mL (≈ 41.1 µM) | 32 µg/mL (≈ 82.2 µM) | 8 µg/mL (≈ 20.5 µM) | 16 µg/mL (≈ 41.1 µM) | 8 µg/mL (≈ 20.5 µM) | 64 µg/mL (≈ 164 µM) | 64 µg/mL (≈ 164 µM) | – | – | – | – | – | – | – | – |
| CC1CC2C(=NO)C(C1)C(c1ccc(F)cc1)NC2c1ccc(F)cc1 (configuration not stated) | 64 µg/mL (≈ 180 µM) | 64 µg/mL (≈ 180 µM) | 64 µg/mL (≈ 180 µM) | 32 µg/mL (≈ 89.8 µM) | 32 µg/mL (≈ 89.8 µM) | 8 µg/mL (≈ 22.4 µM) | 32 µg/mL (≈ 89.8 µM) | 64 µg/mL (≈ 180 µM) | – | – | – | – | – | – | – | – |
| GENTAMICIN | – | – | – | – | – | – | – | – | – | – | 16 µg/mL | – | 2 µg/mL | 4 µg/mL | – | 16 µg/mL |

Reference: ChEMBL document CHEMBL1154956, “Stereospecific synthesis of oximes and oxime ethers of 3-azabicycles: A SAR study towards antimicrobial agents” (2010)
